From PubChem BioAssay
Fibroblast inh: antiproliferative effect on LL 47 fibroblasts – human, LL 47 cells, CellTiter-Glo luminescence, primary screen; LL 47 human lung fibroblast viability, ATP luminescence; active compounds read low; viability, % at 10 µM; 85,000 compounds, 1.1% hits; AID 719, 2007;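 active means viability at or below 50% in the single dose screen; inactive means viability above 50%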;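 further: compound exposure lasted 72 h before the ATP readout; 100% = median luminescence of untreated cell-only wells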
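Test system: LL 47 human lung fibroblasts; Quantity: 1,150 cells/well; Buffer or medium: IMEM plus 15% FBS; Dosing: tenfold compound dosing solution, DMSO at 0.1%; Timing: overnight cell rest, 72 h compound treatment at 37 °C; Detection: ATP-based CellTiter-Glo luminescent readout; Read-out basis: viability percentage against median untreated-cell control; Controls: cell-only wells, no compound.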
bCat KO growth: primary screen for growth suppressors in beta-catenin knockout HCT116 cells (colon tumor, human); HCT116 beta-catenin knockout viability, CellTiter-Glo, 60 h; active compounds read low; viability, % at 10 µM; 140,000 compounds, 1.5% hits; AID 818, 2007;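 active means viability at or under a set limit, the compound median less 4 SD, cut at about 6% in these data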;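 further: 0% = Hyamine 1622 control at 20 µM and 100% = untreated cell control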
H69AR inhibit: proliferation blockers of H69AR lung cancer cells, primary screen, cell-based, human, 86K library. H69AR lung tumor viability, ATP luminescence, 72 h; active compounds read low. viability, % at 10 µM. 85,000 compounds, 6% hits;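 active means viability at or below 40%; inactive means viability above 40%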;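 further: multidrug resistant small cell line overexpressing MRP-1 efflux transporter; 100% = mean luminescence of untreated control wells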
HUVEC inhibit: inhibitors of HUVEC proliferation, primary screen, cell-based, 384-well; CellTiter-Glo luminescence, 72 h; active compounds read low; viability, % at 10 µM (by protocol); 86,000 compounds, 1.1% hits;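 active means viability at or below 30%; inactive means viability above 30%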;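 further: 100% = median luminescence of DMSO-only cell control wells on each plate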
HCT116 PTEN-null: growth suppression of PTEN-null HCT116, primary screen, cell-based, CellTiter-Glo | HCT116 PTEN-null viability, 60 h; active compounds read low | viability, % at 10 µM | 140,000 compounds, 1.2% hits | AID 827, 2007;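 active means viability at or below a set limit, 4 SD under the median of all tested compounds, cut at about 3.7% in these data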;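 further: PTEN knockout HCT116 line with beta catenin targeted HCT116 as companion control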
Active calls of the source: *; . = not tested or not shown. The full list was thinned out, with hits kept by preference.

SMILES	Fibroblast inh	bCat KO growth	H69AR inhibit	HUVEC inhibit	HCT116 PTEN-null
COc1ccc(C(=O)/C=C/c2ccc(N3CCCCC3)c([N+](=O)[O-])c2)cc1	.	98.5	.	.	102.6
CCc1nc2ccccc2c(=O)n1NC(=O)c1c(O)c2cccc3c2n(c1=O)CCC3	94.6	70.9	25.7*	95.1	75.0
CCCCCOC(=O)Cn1c(SCC(=O)Nc2ccccc2)nc2c1c(=O)[nH]c(=O)n2C	96.8	94.0	31.5*	77.1	85.7
CNc1sc(C(=O)c2cccs2)c(N)c1-c1nc2ccccc2s1	83.0	79.5	62.6	59.8	81.4
CNC(CC(=O)c1ccc([N+](=O)[O-])cc1)C(Cl)(Cl)Cl (stereo unspecified)	.	2.6*	.	.	3.4*
CCCCCn1c(=O)[nH]c2cc(C(=O)N3CCN(CC)CC3)ccc2c1=O	92.3	90.1	80.4	99.2	95.2
N#Cc1c(NCCN)nc(NCc2ccccc2)c2c1CCN(Cc1ccccc1)C2	82.6	.	47.4	18.1*	.
CCOCCCNC(=O)c1cc2c(=O)n3cccc(C)c3nc2n1C	55.3	.	33.6*	51.3	.
C/C(=N\NC(=O)C1COc2ccccc2O1)c1ccccn1 (stereo unspecified)	.	5.0*	.	.	5.2
COc1ccc(N2CCN(C(=O)c3ccc(OCc4c(C)noc4C)c(OC)c3)CC2)cc1	95.5	89.6	92.3	101.5	93.4
Cn1c(SCC(=O)c2ccc3c(c2)OCCO3)nnc1C1CC1	107.9	96.4	106.5	88.0	98.7
COc1ccccc1OCC(=O)NC1CCCCCC1	99.2	95.0	98.8	96.8	100.0
O=C(CN(c1cccc(C(F)(F)F)c1)S(=O)(=O)c1ccc(Cl)c([N+](=O)[O-])c1)NCc1ccccc1	.	39.7	.	.	46.7
Cc1sc2nc(COC(=O)CNC(=O)c3ccc(C(C)(C)C)cc3)[nH]c(=O)c2c1C	.	98.7	.	.	96.6
Cc1cccc(Nc2ncc3c(n2)CC(c2ccco2)CC3=O)c1 (stereo unspecified)	102.0	81.5	29.8*	92.4	75.1
COC(=O)c1cccc(Cn2c(Cl)c(/C=N/NC(=O)c3ccccc3Cl)sc2=O)c1	97.1	89.9	31.5*	79.2	77.7
O=C(COC(=O)c1cccc(NS(=O)(=O)c2ccc(F)c(F)c2)c1)NC(=O)NC1CCCC1	.	85.4	.	.	81.8
CCCCCCCCCCn1c2c(c(=N)c3c1CCC3)CCC2	8.6*	1.6*	1.8*	4.3*	0.9*
Cc1cccc(S(=O)(=O)C(C#N)c2nc3ccccc3nc2N2CCOCC2)c1 (stereo unspecified)	99.2	105.2	95.7	88.0	99.4
CCC(C)(C)C1CCc2c(sc(NC(=O)c3ccoc3C)c2C(N)=O)C1 (stereo unspecified)	89.2	101.2	13.6*	63.4	95.3
CCOc1ccccc1C(=O)Nc1cccc(-c2nnc(-c3ccccc3)o2)c1	87.0	63.1	8.7*	48.0	63.0
Cn1c2ccccc2c(=O)c2c(=O)n(C3CCCCC3)c(-c3cccs3)nc21	40.6*	24.8	34.2*	53.6	13.9
CC1(C)Cc2c(sc3nc(-c4cccs4)n(N)c(=O)c23)CO1	83.0	37.7	35.5*	83.7	38.8
Cc1cnn(C(=S)NCC2CCCO2)c1 (stereo unspecified)	91.5	86.6	75.0	94.0	100.1
COc1ccccc1C1CC(c2c(-c3ccccc3)c3cc(Cl)ccc3[nH]c2=O)=NN1S(C)(=O)=O (stereo unspecified)	93.6	2.0*	8.3*	25.9*	1.9*
SMILES	Fibroblast inh	bCat KO growth	H69AR inhibit	HUVEC inhibit	HCT116 PTEN-null
COc1ccc(-n2c(COc3ccc(C)cc3)nnc2SCc2ccc(C#N)cc2)cc1	94.7	66.1	86.8	94.5	57.0
CCn1c(SCC(=O)Nc2ccc(NC(=O)c3ccco3)c(OC)c2)nc2ccccc2c1=O	87.7	60.6	10.0*	52.9	103.5
CCOc1ccccc1C(=O)Nc1ccc2nc(N3CCN(c4ncccn4)CC3)cc(C)c2c1	54.7	.	0.5*	6.2*	.
O=C(Nc1ccc(Cl)c(Cl)c1)Nc1nnc(CSc2ccccc2)s1	.	2.2*	.	.	2.6*
Cc1ccsc1C(=O)Nc1ccc2c(c1)OCCO2	.	77.8	.	.	80.2
Cc1ccc(N(CC(=O)N/N=C/c2cc(C)n(-c3ccccc3C)c2C)S(C)(=O)=O)cc1	.	74.9	.	.	82.7
COc1ccc(C(C)C)cc1S(=O)(=O)n1cnc(C)c1	90.6	52.3	27.4*	64.3	44.9
N#CC1=C(N)C(C#N)(C#N)[C@H](c2cccnc2)[C@H]2CN(C(=O)OCc3ccccc3)CC=C12	.	60.8	.	.	73.2
CCn1c2ccccc2c2cc(NC(=O)CSc3nnc(-c4cccc(OC)c4)n3N)ccc21	.	23.5	.	.	9.4
Cn1c(-c2ccc3ccccc3n2)nc2cnccc21	86.8	65.6	74.0	28.8*	57.1
CC(Sc1nc(N(C)C)nc(N2CCOCC2)n1)C(=O)Nc1ccccc1 (stereo unspecified)	94.4	109.4	31.4*	101.7	95.3
COC(=O)c1sc2nc(C)c([N+](=O)[O-])c(C)c2c1N	.	89.9	.	.	82.7
Cc1ccsc1/C=C/c1ccc2cccc(O)c2n1	44.9*	5.0*	17.7*	62.1	4.1
Cn1c(C(=O)NCc2cccs2)cc2c(=O)n(C)c3ccccc3c21	81.0	102.8	39.8*	68.7	101.2
CCOC(=O)c1c(NC(=O)Cn2cnc3scc(-c4ccc(C)cc4)c3c2=O)sc(C)c1C	.	89.1	.	.	88.8
CCOC(=O)CSc1nnc(-c2ccccc2NC(=O)c2ccccc2)o1	93.4	97.9	87.8	85.6	111.5
O=Cc1ccc(OC2OCCOC2Oc2ccc(C=O)cc2)cc1 (stereo unspecified)	.	91.5	.	.	89.2
COc1ccc(/C=N/NC(=O)c2nc(Cl)c(Cl)c(N)c2Cl)cc1COc1ccc(F)cc1F	.	2.0*	.	.	4.5
COC(=O)C1=C(C)N(c2ccc(Cl)c(Cl)c2)C(=O)C1	65.6	3.6*	42.5	75.0	3.6*
CC1CC(C)CN(C(=O)c2ccc3c(=O)n(Cc4ccc5c(c4)OCO5)c(=S)[nH]c3c2)C1 (stereo unspecified)	91.9	79.0	82.8	72.5	76.6
c1ccc(N(c2ccccc2)c2nc(N3CCOCC3)nc(N3CCOCC3)n2)cc1	93.3	.	52.1	83.6	.
O=C(NN1C(=O)c2ccccc2C1=O)C1C2CCCCC21 (stereo unspecified)	.	95.2	.	.	114.4
COc1ccc(CCC(=O)N2CCN(C3CCCCC3)CC2)cc1	17.0*	92.9	91.0	95.0	88.0
CCOc1cc(NC(=O)c2ccco2)c(OCC)cc1NC(=O)CCc1ccc(OC)cc1	83.6	.	33.3*	65.5	.
O=C(COC(=O)C1CCCCC1)Nc1ccc(N2CCCCC2)cc1	94.6	91.5	37.5*	97.7	98.9
CCN(CC)S(=O)(=O)c1cccc(C(=O)Nc2nc3cc4c(cc3s2)OCCO4)c1	95.0	39.4	22.5*	104.0	54.3
